In ChEMBL document CHEMBL1140859, “Design and synthesis of some thiazolyl and thiadiazolyl derivatives of antipyrine as potential non-acidic anti-inflammatory, analgesic and antimicrobial agents” (Bioorg Med Chem, 2009):
Converted amounts (≈) assume the structure as drawn.

Legend:
Rattus norvegicus [1] = experiment: Antiinflammatory activity against formalin-induced paw edema in anaesthetized Albino rat acute inflammatory model at 20 mg/kg, po dosed 1 hr before formalin challenge assessed after 4 hrs; format: functional
How it was run: (§1)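 Rats in groups of five plus control; test compounds 20 mg/kg po, diclofenac Na 10 mg/kg po, given 1 h before 0.1 mL 2% formalin injected subplantar into left hind paw under light ether anaesthesia. Paw volume by water plethysmometer at 0 and 1, 2, 3, 4 h after formalin; % anti-inflammatory activity versus control; mean ± SE, N = 5.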

Bacillus subtilis = experiment: Antimicrobial activity against Bacillus subtilis NRRL B-14819 after 24 hrs by twofold serial dilution method; format: functional
How it was run: (§2)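 Broth microdilution in Müller–Hinton broth on compounds with agar-diffusion inhibition zones ≥14 mm (disks with 1 mg/mL in DMSO, 37 °C, 24 h, triplicate).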

Rattus norvegicus [2] = experiment: Antiinflammatory activity against formalin-induced paw edema in anaesthetized Albino rat acute inflammatory model at 20 mg/kg, po dosed 1 hr before formalin challenge assessed after 3 hrs; format: functional; how it was run: as §1
Rattus norvegicus [3] = experiment: Analgesic activity in Albino rat assessed as tail withdrawal response at 20 mg/kg, po after 1 hr; format: functional
How it was run: (§3)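 Male albino rats, 120–150 g, groups of five plus untreated control; test compounds 20 mg/kg po, diclofenac Na 10 mg/kg po. Tail immersed in 55 °C water; withdrawal reaction time read 1, 2 and 3 h after dosing; percentage increase in reaction time over basal computed; mean ± SE of five animals.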

Pseudomonas aeruginosa = experiment: Antimicrobial activity against Pseudomonas aeruginosa ATCC 27853 after 24 hrs by twofold serial dilution method; format: functional; details: ATCC 27853, 24 h; how it was run: as §2
Rattus norvegicus [4] = experiment: Antiinflammatory activity against formalin-induced paw edema in anaesthetized Albino rat acute inflammatory model at 20 mg/kg, po dosed 1 hr before formalin challenge assessed after 1 hr; format: functional; how it was run: as §1
Rattus norvegicus [5] = experiment: Analgesic activity in Albino rat assessed as tail withdrawal response at 20 mg/kg, po after 3 hrs; format: functional; how it was run: as §3
Rattus norvegicus [6] = experiment: Antiinflammatory activity against formalin-induced paw edema in anaesthetized Albino rat acute inflammatory model at 20 mg/kg, po dosed 1 hr before formalin challenge assessed after 2 hrs; format: functional; how it was run: as §1
Staphylococcus aureus = experiment: Antimicrobial activity against Staphylococcus aureus ATCC 6538 after 24 hrs by twofold serial dilution method; format: functional; details: ATCC 6538, 24 h; how it was run: as §2
Rattus norvegicus [7] = experiment: Antiinflammatory activity against formalin-induced paw edema in anaesthetized Albino rat sub-acute inflammatory model at 20 mg/kg, po measured on day 1; format: functional
How it was run: (§4)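 Sub-acute paw edema: test compounds 20 mg/kg po daily for 7 days, diclofenac Na 10 mg/kg po; 0.1 mL 2% formalin injected subplantar into left hind paw under light ether anaesthesia on days 1 and 3, 1 h after dosing. Paw volume measured on day 1 and day 8; % anti-inflammatory activity; N = 5 rats.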

[8] = Acute toxicity in Albino rat after 24 hrs; format: organism-based; details: in vivo, read-out: ALD50
How it was run: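 Male rats, 180–200 g, groups of five, fasted 24 h before dosing; compounds given orally in graded doses of 0.1–3.0 g/kg; mortality recorded at each dose level after 24 h to estimate approximate acute lethal dose (ALD50).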

Escherichia coli = experiment: Antimicrobial activity against Escherichia coli ATCC 25922 after 24 hrs by twofold serial dilution method; format: functional; details: ATCC 25922, 24 h; how it was run: as §2
Rattus norvegicus [9] = experiment: Antiinflammatory activity against turpentine oil-induced granuloma pouch in anaesthetized Albino rat sub-acute inflammatory model at 20 mg/kg, po 1 hr before turpentine oil challenge for 7 days assessed after 8 days; format: functional
How it was run: (§5)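 Dorsal subcutaneous pouch made in ether-anaesthetised rats with 2 mL air, then 0.5 mL turpentine oil. Test compounds 20 mg/kg po, diclofenac Na 10 mg/kg po, started 1 h before turpentine and continued 7 days. Exudate aspirated on day 8 under anaesthesia; volume measured; % inhibition = (Vcontrol − Vtreated)/Vcontrol × 100; N = 5.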

Rattus norvegicus [10] = experiment: Antiinflammatory activity against formalin-induced paw edema in anaesthetized Albino rat sub-acute inflammatory model at 20 mg/kg, po for 7 days measured on day 8; format: functional; how it was run: as §4
Rattus norvegicus [11] = experiment: Analgesic activity in Albino rat assessed as tail withdrawal response at 20 mg/kg, po after 2 hrs; format: functional; how it was run: as §3
Rattus norvegicus [12] = experiment: Toxicity in Albino rat assessed as induction of gastric ulceration at 300 mg/kg, po twice a day after 2 hrs; format: organism-based, Stomach; set-up: dose 300 mg/kg, route oral; details: in vivo
How it was run: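 Male albino rats (180–200 g), five per group, fasted 12 h with water ad libitum. Oral dosing at 300 mg/kg; the results text gives two doses at a 2 h interval, while the methods give two equal doses at 0 and 12 h over three days. Controls received 1% gum acacia orally. Rats were killed with ether 6 h after the last dose, and stomachs were inspected grossly for ulceration and hyperemia.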

Micrococcus luteus = experiment: Antimicrobial activity against Micrococcus luteus ATCC 21881 after 24 hrs by twofold serial dilution method; format: functional; details: ATCC 21881, 24 h; how it was run: as §2
Klebsiella pneumoniae = experiment: Antimicrobial activity against Klebsiella pneumoniae clinical isolate after 24 hrs by twofold serial dilution method; format: functional; how it was run: as §2
Rattus norvegicus [13] = experiment: Antiinflammatory activity against formalin-induced paw edema in anaesthetized Albino rat acute inflammatory model at 10 mg/kg, po dosed 1 hr before formalin challenge assessed after 3 hrs; format: functional; how it was run: as §1
Rattus norvegicus [14] = experiment: Antiinflammatory activity against formalin-induced paw edema in anaesthetized Albino rat acute inflammatory model at 10 mg/kg, po dosed 1 hr before formalin challenge assessed after 4 hrs; format: functional; how it was run: as §1
Rattus norvegicus [15] = experiment: Analgesic activity in Albino rat assessed as tail withdrawal response at 10 mg/kg, po after 2 hrs; format: functional; how it was run: as §3
Rattus norvegicus [16] = experiment: Antiinflammatory activity against formalin-induced paw edema in anaesthetized Albino rat sub-acute inflammatory model at 10 mg/kg, po for 7 days measured on day 8; format: functional; how it was run: as §4
Rattus norvegicus [17] = experiment: Antiinflammatory activity against formalin-induced paw edema in anaesthetized Albino rat acute inflammatory model at 10 mg/kg, po dosed 1 hr before formalin challenge assessed after 1 hr; format: functional; how it was run: as §1
Rattus norvegicus [18] = experiment: Analgesic activity in Albino rat assessed as tail withdrawal response at 10 mg/kg, po after 1 hr; format: functional; how it was run: as §3
Rattus norvegicus [19] = experiment: Antiinflammatory activity against turpentine oil-induced granuloma pouch in anaesthetized Albino rat sub-acute inflammatory model at 10 mg/kg, po 1 hr before turpentine oil challenge for 7 days assessed after 8 days; format: functional; how it was run: as §5
Rattus norvegicus [20] = experiment: Antiinflammatory activity against formalin-induced paw edema in anaesthetized Albino rat sub-acute inflammatory model at 10 mg/kg, po measured on day 1; format: functional; how it was run: as §4
Rattus norvegicus [21] = experiment: Analgesic activity in Albino rat assessed as tail withdrawal response at 10 mg/kg, po after 3 hrs; format: functional; how it was run: as §3
Rattus norvegicus [22] = experiment: Antiinflammatory activity against formalin-induced paw edema in anaesthetized Albino rat acute inflammatory model at 10 mg/kg, po dosed 1 hr before formalin challenge assessed after 2 hrs; format: functional; how it was run: as §1

With Cc1c(NC(=O)/C(C#N)=C2\SCC(=O)N2c2ccccc2)c(=O)n(-c2ccccc2)n1C the Activity (Rattus norvegicus [1]) was 19%, the MIC (Bacillus subtilis) was 100 µg/mL (≈ 224 µM) and the Activity (Rattus norvegicus [2]) was 23%. For the same compound, the Activity (Rattus norvegicus [3]) was 22%, the MIC (Pseudomonas aeruginosa) was 50 µg/mL (≈ 112 µM) and the Activity (Rattus norvegicus [4]) was 13%. For the same compound, the Activity (Rattus norvegicus [5]) was 34%, the Activity (Rattus norvegicus [6]) was 31% and the MIC (Staphylococcus aureus) was 50 µg/mL (≈ 112 µM). The Activity (Rattus norvegicus [7]) was 29%, the LD50 at 24 h [8] was over 3000 mg/kg and the MIC (Escherichia coli) was 50 µg/mL (≈ 112 µM). It also gave an Activity (Rattus norvegicus [9]) of 53%, an Activity (Rattus norvegicus [10]) of 17% and an Activity (Rattus norvegicus [11]) of 20%. The Activity (Rattus norvegicus [12]) was “Non-toxic”, the MIC (Micrococcus luteus) was 100 µg/mL (≈ 224 µM) and the MIC (Klebsiella pneumoniae) was 50 µg/mL (≈ 112 µM).
Compound O=C([O-])Cc1ccccc1Nc1c(Cl)cccc1Cl.[Na+] [DICLOFENAC SODIUM] has an Activity (Rattus norvegicus [13]) of 44%, an Activity (Rattus norvegicus [14]) of 45% and an Activity (Rattus norvegicus [15]) of 55%. It also gave an Activity (Rattus norvegicus [16]) of 46%, an Activity (Rattus norvegicus [17]) of 17% and an Activity (Rattus norvegicus [18]) of 26%. The Activity (Rattus norvegicus [19]) was 73%, the Activity (Rattus norvegicus [20]) was 40% and the Activity (Rattus norvegicus [21]) was 79%. The Activity (Rattus norvegicus [22]) was 40% and the Activity (Rattus norvegicus [12]) was “Toxic”.
